# Screens: PubChem, several laboratories
# PP1 inh – blocks human PP1-alpha phosphatase, a PP5 counter-screen; P62136; purified PP1alpha, OMFP fluorescence; inhibition, % at 6.7 µM; hit rate 0.9% among 320,000; AID 2235;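 active = inhibition above the mean inhibition of all tested compounds plus 3 SD, computed separately for each screening campaign, cut at about 15% in these data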
# PREPL inhibitor – human PREPL enzyme inhibition; inhibition, % at 5.96 µM; Q4J6C6; AID 2751; hit rate 0.68% among 320,000; recombinant PREPL, fluorescence polarization activity-based probe; in the data active = inhibition above about 43%;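 also: 0% = enzyme with DMSO and 100% = wells lacking enzyme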
# Target sequence (Q4J6C6 whole entry, looked up): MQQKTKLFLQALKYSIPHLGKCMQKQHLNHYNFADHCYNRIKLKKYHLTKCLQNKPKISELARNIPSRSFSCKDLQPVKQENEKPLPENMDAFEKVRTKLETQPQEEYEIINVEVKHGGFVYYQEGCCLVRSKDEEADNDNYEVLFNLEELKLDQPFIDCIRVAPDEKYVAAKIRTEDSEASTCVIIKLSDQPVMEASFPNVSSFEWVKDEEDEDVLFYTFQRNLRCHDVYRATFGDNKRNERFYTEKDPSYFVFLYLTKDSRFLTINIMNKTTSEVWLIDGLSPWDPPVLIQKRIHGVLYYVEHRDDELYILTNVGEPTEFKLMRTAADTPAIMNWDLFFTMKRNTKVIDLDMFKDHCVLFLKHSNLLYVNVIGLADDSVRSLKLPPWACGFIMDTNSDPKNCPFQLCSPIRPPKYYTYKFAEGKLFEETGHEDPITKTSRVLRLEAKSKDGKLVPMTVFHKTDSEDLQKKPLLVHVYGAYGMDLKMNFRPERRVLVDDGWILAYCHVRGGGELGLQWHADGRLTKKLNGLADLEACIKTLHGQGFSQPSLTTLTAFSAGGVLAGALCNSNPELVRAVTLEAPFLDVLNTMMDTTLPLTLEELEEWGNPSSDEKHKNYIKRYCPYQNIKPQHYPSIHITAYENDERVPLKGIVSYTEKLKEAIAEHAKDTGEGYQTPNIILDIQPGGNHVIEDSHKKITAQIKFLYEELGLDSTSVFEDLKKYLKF
# UBC13 polyUb – blocks human UBC13 polyubiquitin chain formation; inhibition, % at 20 µM; P61088; hit rate 0.47% among 330,000; TR-FRET; in the data active = inhibition above about 45%, passing the limit was not always enough
# CTSL1 counter – blocks F. hepatica cathepsin L1 in PFM18AAP counter-screen; AID 1906; recombinant F. hepatica cathepsin L1, Z-Leu-Arg-MCA fluorescence; inhibition, % at 5.96 µM; hit rate 0.49% among 300,000;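 active = inhibition above the mean of all tested compounds plus 3 SD, set per screening campaign, cut at about 17% in these data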;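 also: 0% = plate median of test compound wells and 100% = 1 µM Z-Phe-Ala-diazomethylketone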
# PP5 primary – PP5 (human) phosphatase inhibition. AID 1987. purified PP5c, OMFP substrate fluorescence. P53041. inhibition, % at 6.7 µM. hit rate 0.18% among 320,000;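 active = inhibition above the campaign's mean inhibition across all tested compounds plus 3 SD, cut at about 9.5% in these data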;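 also: 0% = DMSO only and 100% = 100 µM cantharidin control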
# UCH37 DUB inh – blocks the human deubiquitinase UCH37 | Q9Y5K5 | purified proteasome/UCH37, Ub-AMC cleavage fluorescence | inhibition, % (no concentration beside the values) | hit rate 0.33% among 330,000 | AID 588478;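 active = mean inhibition over replicate wells above about 20%, limit read from the data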;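 also: 0% = compound-free wells with enzyme and 100% = wells lacking proteasome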
#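 Signal – fluorescence, ex 355 nm, em 460 nm · System – Proteasome-bound UCH37 · Input – 0.15 nM proteasome as dispensed · Timing – 30 min preincubation with enzyme, 25 min cleavage at room temperature · Read-out basis – percent inhibition of cleavage signal versus uninhibited and no-proteasome wells · Medium – Tris-HCl pH 7.4 with ATP-MgCl2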
# * = called active by the depositor; . = no result shown. Hits are enriched below; roughly 2.3% of the tested compounds scored in any of these assays.
SMILES,PP1 inh,PREPL inhibitor,UBC13 polyUb,CTSL1 counter,PP5 primary,UCH37 DUB inh
CCc1c(C)nc(SCC(=O)NNC(=O)Cc2ccc(OC)cc2)[nH]c1=O,-3,4,2,18*,0,4
OC(CN1CCN(c2ccccc2)CC1)c1c[nH]c2ccccc12 (stereo not given),-5,14,-1,0,-4,24*
Cc1c(C=NNc2ccc(C(=O)O)cc2)c2ccccc2n1C,.,.,.,.,.,-11
COc1ccccc1C=NNC(=O)CNC(=O)c1ccc(S(=O)(=O)N(C)C)cc1,.,.,.,.,.,2
Cc1[nH]n(-c2ccccc2)c(=O)c1C(c1ccc(O)c([N+](=O)[O-])c1)c1c(C)[nH]n(-c2ccccc2)c1=O,7,-3,-188,3,2,7
O=C(CCN1C(=O)c2ccccc2C1=O)N1CCN(Cc2ccccc2)CC1,-5,13,2,0,-3,0
CNc1oc(C)nc1S(=O)(=O)c1ccc(C)cc1,-4,-13,-16,-1,2,2
Cc1cc([N+](=O)[O-])cc(C)c1OCC(=O)N/N=C/c1ccc(OC(=O)c2ccccc2Br)cc1,16*,7,-11,6,1,.
Clc1ccc(Cl)c(OCc2cc(-c3ccccc3Cl)on2)c1,-3,11,2,19*,-7,3
O=C1CC(N2CCC(c3nc4ccccc4s3)CC2)C(=O)N1Cc1ccccc1 (stereo not given),-2,5,0,3,0,6
Cc1ccc(CN2CCN(N=Cc3cc(Br)ccc3F)CC2)cc1,.,.,.,.,.,-2
COC(=O)C/C=C/[C@@H](C)[C@@H](C=NOC[C@H]1O[C@H](c2ccccc2)C=C[C@@H]1Oc1ccc(OC)cc1)NS(=O)(=O)c1ccc(C)cc1,.,.,.,.,.,2
CC(C)C[C@H](NC(=O)N1CC(=O)Nc2ccccc21)C(=O)N[C@@H](Cc1c[nH]c2ccccc12)C(=O)O,-3,18,-1,22*,-1,3
Cc1ccc(NC(=O)c2cnc(SCC(=O)NCC3CCCO3)n(C)c2=O)cc1C (stereo not given),-1,2,72*,6,3,-119
C[C@H](NC(=O)c1ccco1)C(=O)Nc1nc(-c2ccccn2)cs1,.,.,.,.,.,1
O=C(COC(=O)c1cc2ccccc2oc1=O)Nc1ccc(F)cc1F,-3,5,1,31*,2,-9
C=CCN1C(=O)/C(=C/c2ccc(O)c(OC)c2)SC1=Nc1nccs1,.,.,.,.,.,5
O=C(NC1CCCC1)C(c1ccc(Cl)cc1)N(Cc1ccc(F)cc1)C(=O)CCl (stereo not given),2,1,5,36*,2,2
CN(C)C1=NC[C@H](Cc2ccccc2)N1CCCC1CCCCC1,-1,-6,32,0,0,-1
Cc1cccc(CN2C(=O)/C(=C\c3ccc(C(=O)NCCCN4CCN(C)CC4)cc3)Oc3ccccc32)c1,3,-90,68*,4,4,.
CCCN(CCC)C(=O)C[n+]1cccc(C=NO)c1,.,.,.,.,.,-1
CCOC(=O)Oc1ccc2c(=O)c(Oc3cccc(C)c3)coc2c1,-2,65*,10,2,7,-30
O=C(Nc1cccc(S(=O)(=O)NC2=NCCCCC2)c1)c1cc(-c2ccco2)nc2ccccc12,17*,-11,25,2,-1,-49
N/C(CCS(=O)(=O)c1ccc(Cl)cc1)=N\OC(=O)c1ccc(Cl)cc1,-1,-21,-2,17*,0,3
CC(C)c1ccc(S(=O)(=O)/N=C2/C=C(Sc3ncn[nH]3)C(=O)c3ccccc32)cc1,4,18,.,101*,11*,.
SMILES,PP1 inh,PREPL inhibitor,UBC13 polyUb,CTSL1 counter,PP5 primary,UCH37 DUB inh
Cc1ccc(-c2nnc(Nc3ccc4c(c3)OCO4)c3ccccc23)cc1S(=O)(=O)NC(C)C,6,50*,-3,4,2,.
CCOc1ccc(OCC(O)CNC2CCN(Cc3ccccc3)CC2)cc1 (stereo not given),-3,14,2,-3,1,2
COc1ccc(S(=O)(=O)NN=C(C)c2ccncc2)c(OC)c1,.,.,.,.,.,2
Cc1c(C(=O)N2CCc3ccccc3C2)sc2nc(-c3ccccc3)cn12,5,-24,8,0,3,4
CCCN1C=CC(=C/C=C(\C#N)C(=O)OCC)C=C1,2,-1,-478,15,9,.
CC(=O)Oc1ccc(C(=O)Nc2cccc(C(=O)c3cccc(NC(=O)c4ccc(OC(C)=O)cc4)c3)c2)cc1,15*,-5,-5,5,0,5
Cc1cc(C(=O)COC(=O)CC2Sc3ccccc3NC2=O)c(C)n1-c1ccc2c(c1)OCO2 (stereo not given),11,-5,-10,-86,3,2
COCCn1c(=N)c(C(=O)NCCc2ccc(OC)cc2)cc2c(=O)n3cccc(C)c3nc21,0,23,3,0,0,-18
COc1ccc(C2CC(c3ccccc3)Nc3nc(N)nn32)cc1 (stereo not given),6,34,-8,-3,3,2
